# Calls of active or inactive are those of the source.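 The calls were made as follows: active = duplicate-averaged activation above buffer control mean plus 5 SD of those controls; inactive = the rest.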
# Experiment: thallium flux activation in parental CHO cells, counter-screen for KCNQ1 potentiator project (AID 493006);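 as to activation: fluorescence ratio of max minus min over baseline after K+ and Tl+ depolarization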
# Conditions: parental CHO-K1 cells, FluxOR thallium flux, at 10 µM; active compounds read high
# Summary of the method: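 Material: parental CHO-K1 cells, FluxOR dye-loaded; Also added: Potassium/thallium depolarization pulse; Schedule: overnight 37 °C plating, 90 min dye, 20 min dark compound; Signal: kinetic FluxOR fluorescence, 10 s baseline, 110 s after stimulus.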
Compound,activation,outcome
N#C/C=C1/NC(=O)c2ccccc2S1,138% (active),–
O=C(Nc1cc([N+](=O)[O-])ccc1N1CCCC1)c1cccs1,–,inactive
O=C(Nc1nc(=O)c2ccccc2s1)c1ccc(F)cc1,–,inactive
O=C(NCc1ccccn1)c1ccc(COc2ccc(Cl)cc2)o1,138% (active),–
C/C(=N\NC(=O)c1cccc(F)c1)c1ccc(Br)s1,–,inactive
N#C/C(=C/c1cn(-c2ccccc2)nc1-c1cccc(S(=O)(=O)N2CCOCC2)c1)C(=O)NCc1ccco1,–,inactive
CCCN(C(=O)c1cn(-c2ccccc2)nc1-c1ccc(OC)cc1)C1CCS(=O)(=O)C1 (stereo not drawn),–,inactive
S=c1nc[nH]c2c1cnn2-c1ccccc1,168% (active),–
CCCOc1ccc(-c2c(=O)n(O)c3ccccc3[n+]2[O-])cc1,237% (active),–
CCOC(=O)c1oc2c(CN3CCCCC3C)c(O)ccc2c(=O)c1-c1ccc(OC)c(OC)c1 (stereo not drawn),–,inactive
Oc1c(N=NC(=S)Nc2ccccc2F)c2ccccc2n1Cc1ccccc1Cl,180% (active),–
S=c1[nH]cc(Cc2ccccc2)s1,205% (active),–
CCN(CC)C(=S)NC(=O)c1ccc(OC)c(Br)c1,209% (active),–
O=C(c1ccc(COc2ccc(Cl)cc2)o1)N1CCN(Cc2ccc3c(c2)OCO3)CC1,–,inactive
COc1ccc(C(=O)O/N=C(\N)c2ccccc2Cl)cc1OC,–,inactive
O=C(C1CCCCC1)N1CCCC(c2nc3c(nnn3Cc3ccccc3)c(=O)[nH]2)C1 (stereo not drawn),–,inactive
CC(=O)CC1(OC(C)=O)C(=O)N(C)c2ccccc21 (stereo not drawn),–,inactive
C=CCN(c1ccccc1)S(=O)(=O)c1cccc(C(=O)Nc2cccc(C)n2)c1,290% (active),–
